One molecule from ChEMBL document CHEMBL4229376, “Optimization of the pharmacokinetic properties of potent anti-trypanosomal triazine derivatives” (Eur J Med Chem, 2018) can be followed below.

The nature of data set [1]: Drug level in Swiss mouse blood infected with Trypanosoma brucei brucei Squib 427 at 50 mg/kg, po bid for 5 days measured after 1 hr after last dose by UPLC/MS/ESI analysis. The conditions noted are these: whole blood, read-out: Drug uptake. Type of data set: ADME, organism-based.
A short description of data set [2]: Drug uptake in Swiss mouse blood at 50 mg/kg, po administered as single dose after 1 hr by UPLC/MS/ESI analysis. Type of data set: ADME, organism-based. The following applies: whole blood, read-out: Drug uptake. In a few lines: (§1)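 Mice were given the compound orally as a single dose of either 25 or 50 mg/kg, one group per dose. Plasma concentrations were followed over time up to 24 h, and the pharmacokinetic parameters were derived from the concentration-time profile.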

Data set [3] has as its system Trypanosoma brucei brucei. Nature of the data set: Antitrypanosomal activity against suramin-sensitive Trypanosoma brucei brucei Squib 427 after 72 hrs by resazurin dye-based fluorimetric analysis. Type of data set: functional, organism-based. The conditions noted are these: Squib 427, 72 h.
Data set [4] relates to Leishmania infantum. Nature of the data set: Antileishmanial activity against Leishmania infantum MHOM/MA (BE)/67 amastigotes infected in primary peritoneal mouse macrophages after 120 hrs by giemsa staining-based microscopic analysis. Type of data set: functional, organism-based. The conditions noted are these: MHOM/MA (BE)/67, 120 h.
Data set [5] is described as follows: Drug uptake in Swiss mouse blood at 50 mg/kg, po administered as single dose after 0.25 hrs by UPLC/MS/ESI analysis. The following applies: whole blood, read-out: Drug uptake. Type of data set: ADME, organism-based. Put shortly:
as §1

Data set [6] is described as follows: Drug uptake in Swiss mouse blood at 25 mg/kg, po administered as single dose after 4 hrs by UPLC/MS/ESI analysis. The following applies: whole blood, read-out: Drug uptake. Type of data set: ADME, organism-based. In a few lines:
as §1

The nature of data set [7]: Drug level in Swiss mouse blood infected with Trypanosoma brucei brucei Squib 427 at 50 mg/kg, po bid for 5 days measured after 4 hrs after last dose by UPLC/MS/ESI analysis. Type of data set: ADME, organism-based. The following applies: whole blood, read-out: Drug uptake.
In data set [8] the test system is Trypanosoma brucei brucei. Nature of the data set: Antitrypanosomal activity against Trypanosoma brucei brucei Squib 427 infected in Swiss mouse assessed as mouse survival at 50 mg/kg, po administered as single dose for 5 days and measured on day 14 post infection. Type of data set: functional, organism-based. In a few lines: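 Acute T. b. brucei mouse infection model. Dosing was PO or IP at 10–50 mg/kg, once (SID) or twice (BID) daily for 5 days after infection, with 3 mice per group. […] Read-outs were mean survival time and survivors on day 14 post infection.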

For data set [9], the system named is Trypanosoma brucei brucei. The experiment in a line: Antitrypanosomal activity against Trypanosoma brucei brucei Squib 427 infected in Swiss mouse at 50 mg/kg, po administered as single dose after 24 hrs. Type of data set: functional, organism-based. The following applies: Squib 427, 24 h.
Data set [10] is described as follows: Drug metabolism in human plasma assessed as parent compound remaining after 15 mins by UPLC/MS/ESI analysis. Type of data set: ADME, cell-free. The conditions noted are these: read-out: Stability.
Data set [11] is described as follows: Protein binding in 10% FBS in Trypanosoma brucei culture medium at 10 uM after 6 hrs by equilibrium dialysis and LC-MS analysis. The conditions noted are these: cattle, read-out: PB. Type of data set: ADME, cell-free, Bos taurus, Serum.
Data set [12] can be described thus: Clearance in Swiss mouse at 25 mg/kg, po administered as single dose after 24 hrs by UPLC/MS/ESI analysis. Type of data set: ADME, organism-based. The conditions noted are these: in vivo. Put shortly: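 Mice in groups received one oral dose of 25 or 50 mg/kg. Plasma concentrations were followed over time up to 24 h, and PK parameters including T1/2 were derived from the concentration–time profile.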

For data set [13], the system named is Mus musculus. The experiment in a line: Apparent volume of distribution in Swiss mouse infected with Trypanosoma brucei brucei Squib 427 at 25 mg/kg, po administered as single dose after 24 hrs by UPLC/MS/ESI analysis. The conditions noted are these: in vivo. Type of data set: ADME, organism-based.
Data set [14] is described as follows: Drug metabolism in human plasma assessed as parent compound remaining after 60 mins by UPLC/MS/ESI analysis. Type of data set: ADME, cell-free. The conditions noted are these: read-out: Stability.

SMILES strings stand for the structures. Activity calls are given as the source filed them. The rule behind the calls is not given here.

On to `Nc1nc(Nc2ccc(F)cc2)nc(Oc2ccc(F)cc2)n1`, for which the concentration at 1 h amounted to 3800 ng/mL in [1] and 1730 ng/mL in data set [2]. Further, the IC50 in data set [3] was 0.6 µM; in data set [4] it was greater than 64 µM; in [9], 0.63 µM. Besides, the concentration at 0.25 h in data set [5] is 1320 ng/mL. Also, the values for the concentration at 4 h in data set [6] and in [7] were 929 ng/mL and 800 ng/mL, respectively. Besides, the result in data set [8] was inactive. Besides, the remaining at 0.25 h in [10] was 80%. For the same molecule, the fraction unbound at 6 h, 10 µM in data set [11] was determined as 0.498. For the same molecule, the apparent clearance (CL/F) in [12] turned out to be 70.1 mL/min. Also, in [13], the Vz worked out at 13 L. For the same molecule, in [14], the remaining at 1 h was 88%.
